Experimental data reported in ChEMBL document CHEMBL4433215, “SAR Studies and Biological Characterization of a Chromen-4-one Derivative as an Anti-Trypanosoma brucei Agent” (ACS Med Chem Lett, 2019).

Experiments:
786-0 = experiment: Mitochondrial toxicity in human 786-O cells at 10 uM after 6 hrs by MitoTracker Red chloromethyl-X-rosamine based assay; type: cell-based; settings: 786-0, 6 h
[1] = Cytotoxicity against human THP1 cells by MTT assay; type: cell-based, THP-1
Trypanosoma brucei [2] = experiment: Antitrypanosomal activity against Trypanosoma brucei bloodstream form after 72 hrs by resazurin dye-based assay relative to control; type: functional, organism-based
Method in brief: (§1)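 T. brucei bloodstream forms were screened first. Compounds giving over 70% parasite growth inhibition then went to a full dose–response curve to derive EC50. Pentamidine was the reference.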

Trypanosoma brucei [3] = experiment: Antitrypanosomal activity against Trypanosoma brucei bloodstream form assessed as parasite growth inhibition at 10 uM after 72 hrs by resazurin dye-based assay relative to control; type: functional; settings: read-out: GI; method in brief: as §1
[4] = Cytotoxicity against human A549 cells assessed as cell growth at 10 uM after 48 hrs by cell-titer-Glo assay relative to control; type: cell-based; settings: read-out: Activity
Method in brief: (§2)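 Single-concentration screen at 10 μM within an early in vitro ADME-tox panel, covering cytotoxicity in A549 cells and hERG inhibition.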

[5] = molecular target: Voltage-gated inwardly rectifying potassium channel KCNH2 (Homo sapiens, UniProt Q12809); experiment: Inhibition of human ERG at 10 uM after 2 hrs by fluorescence polarization assay; method in brief: as §2
[6] = Selectivity index, ratio of CC50 for cytotoxicity against human THP1 cells to EC50 for antitrypanosomal activity against Trypanosoma brucei bloodstream form; type: toxicity, cell-based; settings: read-out: Ratio CC50/EC50

Chain of Voltage-gated inwardly rectifying potassium channel KCNH2 (Q12809 whole entry): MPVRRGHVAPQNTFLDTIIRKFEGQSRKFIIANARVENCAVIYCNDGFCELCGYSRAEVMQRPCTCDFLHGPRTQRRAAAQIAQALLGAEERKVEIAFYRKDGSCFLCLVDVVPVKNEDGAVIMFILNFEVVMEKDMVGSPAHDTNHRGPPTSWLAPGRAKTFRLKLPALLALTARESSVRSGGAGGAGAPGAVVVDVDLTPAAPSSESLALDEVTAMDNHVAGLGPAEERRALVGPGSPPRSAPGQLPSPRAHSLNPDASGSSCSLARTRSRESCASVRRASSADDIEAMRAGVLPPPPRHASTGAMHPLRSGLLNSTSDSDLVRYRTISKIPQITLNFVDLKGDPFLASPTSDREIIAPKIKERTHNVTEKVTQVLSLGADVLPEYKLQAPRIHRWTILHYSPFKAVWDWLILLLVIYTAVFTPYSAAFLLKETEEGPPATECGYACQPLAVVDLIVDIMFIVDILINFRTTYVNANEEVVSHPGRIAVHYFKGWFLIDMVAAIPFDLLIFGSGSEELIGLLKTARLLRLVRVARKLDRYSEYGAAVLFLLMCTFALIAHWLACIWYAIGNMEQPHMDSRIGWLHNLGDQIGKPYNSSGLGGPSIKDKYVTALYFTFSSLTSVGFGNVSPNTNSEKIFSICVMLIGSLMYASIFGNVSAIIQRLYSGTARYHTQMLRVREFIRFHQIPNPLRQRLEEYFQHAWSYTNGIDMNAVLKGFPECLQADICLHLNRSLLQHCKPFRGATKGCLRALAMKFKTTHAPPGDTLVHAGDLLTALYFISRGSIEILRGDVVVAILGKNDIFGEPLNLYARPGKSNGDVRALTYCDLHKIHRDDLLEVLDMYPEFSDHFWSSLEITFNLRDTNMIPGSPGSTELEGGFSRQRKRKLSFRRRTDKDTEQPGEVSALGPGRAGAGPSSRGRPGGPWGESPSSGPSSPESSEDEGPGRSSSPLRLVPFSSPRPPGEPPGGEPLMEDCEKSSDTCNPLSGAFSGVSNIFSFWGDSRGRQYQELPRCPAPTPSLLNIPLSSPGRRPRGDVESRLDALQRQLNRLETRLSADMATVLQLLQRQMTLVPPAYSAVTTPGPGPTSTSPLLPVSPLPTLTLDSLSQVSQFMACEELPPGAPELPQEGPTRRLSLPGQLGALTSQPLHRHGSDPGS

| Compound | EC50 (Trypanosoma brucei [2]) [µM] | IC50 (Trypanosoma brucei [2]) [µM] | Activity (786-0) | CC50 [1] [µM] | inhibition of growth at 10 µM (Trypanosoma brucei [3]) [%] | viability at 48 h, 10 µM [4] [%] | inhibition (INH) [5] | selectivity ratio [6] |
| --- | --- | --- | --- | --- | --- | --- | --- | --- |
| CCCOc1c(-c2ccc3c(c2)OCO3)oc2cc(OC)ccc2c1=O | > 10 |  | Non-Toxic | 12.5 to 25 | 20 |  | Not Active |  |
| COc1ccc2oc(-c3ccc4c(c3)OCO4)c(O)c(=O)c2c1 |  |  | Non-Toxic | < 12.5 | 19 |  | Not Active |  |
| COc1ccc2c(=O)c(O)c(-c3ccc4c(c3)OC(F)(F)O4)oc2c1 | > 10 |  | Non-Toxic | > 100 | 47 |  | Not Active |  |
| O=c1c(O)c(-c2ccc3c(c2)OCO3)oc2ccc(Cl)cc12 |  |  | Non-Toxic | < 12.5 | 13 |  | Not Active |  |
| COc1ccc2c(=O)c(O)c(-c3ccc4c(c3)OCCO4)oc2c1 | > 10 |  | Non-Toxic | 50 to 100 | 71 |  | Not Active |  |
| Cc1ccc2oc(-c3ccc4c(c3)OCO4)c(O)c(=O)c2c1 | 4.1 |  | Non-Toxic | < 12.5 | 99 |  | Not Active | 3 |
| N=C(N)c1ccc(OCCCCCOc2ccc(C(=N)N)cc2)cc1 [PENTAMIDINE] |  | 0.00155 |  |  |  |  |  |  |

More lines, main results first:

| EC50 (Trypanosoma brucei [2]) [µM] | IC50 (Trypanosoma brucei [2]) [µM] | Compound | Activity (786-0) | CC50 [1] [µM] | inhibition of growth at 10 µM (Trypanosoma brucei [3]) [%] | viability at 48 h, 10 µM [4] [%] | inhibition (INH) [5] | selectivity ratio [6] |
| --- | --- | --- | --- | --- | --- | --- | --- | --- |
| 3.8 |  | O=c1c(O)c(-c2ccc3c(c2)OCO3)oc2cc(Cl)ccc12 | Non-Toxic | < 12.5 | 83 | < 0 | Not Active | 3 |
| 0.6 |  | CCCCC(=O)Oc1c(-c2ccc3c(c2)OCO3)oc2cc(OC)ccc2c1=O | Non-Toxic | < 12.5 | 100 |  | Not Active | 22 |
| 2.4 |  | O=c1c(O)c(-c2ccc3c(c2)OCO3)oc2cc(F)ccc12 | Non-Toxic | < 12.5 | 98 |  | Not Active | 8 |
| 0.5 |  | COc1ccc2c(=O)c(OC(=O)C3CCCCC3)c(-c3ccc4c(c3)OCO4)oc2c1 | Non-Toxic | 12.5 to 25 | 98 |  | Not Active | 25 |
